Assay outcomes from PubChem BioAssay.
Shown are actives, neighbours in structure and some others; about 4.8% of the full set was active somewhere.
T cruzi inh: blocks replication of Trypanosoma cruzi | T. cruzi beta-gal in NIH3T3, luminescence, 90 h | 300,000 compounds, 1.4% hits | inhibition, % (concentration not given with the values);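 active = mean inhibition across valid replicates above about 55%, limit read from the data; inconclusive = mean below that limit but half or more replicates reach it; inactive = mean below it, under half of replicates reach it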;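 also: signal also drops with host cell toxicity which is not excluded here; higher percent means less beta-gal luminescence so fewer parasites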
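Material: NIH/3T3 host cells with β-galactosidase reporter T. cruzi; Input: 5,000 host fibroblasts per well; Medium: DMEM, 2% fetal bovine serum; Compound: 50 nL DMSO compound solution per well; Schedule: 3 h host attachment, then at least 90 h co-culture; Detection: luminescent β-galactosidase signal after 60 min lysis.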
GPR7 antagonist: antagonists of human GPR7 (neuropeptides B/W receptor 1); GPR7-expressing cells, fluorescence antagonist assay; inhibition, % at 4.4 µM; 290,000 compounds, 1.1% hits; AID 1861; in the data active = inhibition above about 16%, passing the limit was not always enough;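 also: cells stimulated with the agonist NPW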
Target sequence (P48145 whole entry, looked up): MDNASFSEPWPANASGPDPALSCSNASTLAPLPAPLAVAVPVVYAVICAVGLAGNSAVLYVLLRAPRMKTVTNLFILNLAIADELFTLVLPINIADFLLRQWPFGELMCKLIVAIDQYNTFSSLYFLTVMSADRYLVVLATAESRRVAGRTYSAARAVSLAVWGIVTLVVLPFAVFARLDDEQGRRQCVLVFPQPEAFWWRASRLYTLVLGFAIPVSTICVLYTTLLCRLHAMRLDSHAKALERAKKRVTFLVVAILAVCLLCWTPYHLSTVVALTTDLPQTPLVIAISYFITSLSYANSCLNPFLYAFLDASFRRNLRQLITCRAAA
697 NFkB inh: lowers PMA/ionomycin-induced NF-kB signal in 697 B cells. 697 B-cell NF-kB luciferase reporter, 16 h. inhibition, % at 4 µM. AID 435022. 330,000 compounds, 0.33% hits; in the data active = inhibition above about 35%
HSF1 inh: HSF1 inhibition; NIH3T3-HGL HSE-luciferase, MG132-induced, luminescence 8 h; stronger effect = lower value; activity change, negative = inhibition, % at 7.5 µM (by protocol); 300,000 compounds, 0.77% hits; AID 2098;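 active = more than half of replicate wells show activity change below -50%, luminescence cut by over half; inconclusive = some wells, but at most half, below -50%; inactive = no replicate well below -50%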;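 also: luciferase reports HSF-1 transcriptional activity via heat shock element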
Jurkat NFkB inh: inhibitors of the PMA/ionomycin-induced NF-kB reporter in Jurkat cells. PMA/ionomycin-induced NF-kB luciferase reporter, luminescence. 330,000 compounds, 0.53% hits. AID 435003. inhibition, % at 4 µM; in the data active = inhibition above about 50%
HSF-1 act: increases HSF-1 driven luciferase reporter signal; NIH3T3-HGL HSF-1 luciferase reporter, MG132, 8 h; 100% = twice DMSO control signal; activation, % at 9 µM; 300,000 compounds, 1.7% hits;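 active = mean replicate activation of at least 50% with a set share of replicates each reaching 50%; inconclusive = only one of those two conditions met; inactive = mean below 50% and too few replicates reaching it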
Jurkat NFkB conf: lowers PMA/ionomycin-induced NF-kB signal in Jurkat cells; shares compounds with Jurkat NFkB inh; Jurkat NF-kB luciferase, 16 h; inhibition, % at 4 µM; 2,700 compounds, 27% hits; AID 435020;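 active = inhibition reaching about 45% at 4 µM in either replicate, limit read from the data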
Large screens that a line does not name were inactive (follow-up assays come after a bar, where shown).

COc1cccc(-c2cc(=O)c3cc(NC(=O)c4ccc(Cl)cc4)ccc3[nH]2)c1	Jurkat NFkB inh 78.1 | Jurkat NFkB conf inactive
CCOC(=O)c1sc2nc(Cc3ccc(Cl)cc3)[nH]c(=S)c2c1C	none
COc1ccc2nc(Nc3ccccc3OC)sc2c1	HSF-1 act 73.2 | Jurkat NFkB conf inactive
Cc1cccc(NS(=O)(=O)c2ccc(-c3cnc(C4CC4)o3)cc2)c1C	Jurkat NFkB inh 60.3 | Jurkat NFkB conf 66.2
O=c1[nH]c(CN2CCN(c3ccccn3)CC2)nc2c(Br)cc(Br)cc12	none
CCC(C)c1ccc(NC(=O)c2[nH]c(C)c(C(C)=O)c2C)cc1 (stereo not given)	none
COc1ccc(CCNC(=O)C(NS(=O)(=O)c2cccc3nsnc23)C(C)C)cc1OC (stereo not given)	none
CCOc1ccc(N/C=C/C(=O)c2ccc(OC)cc2)c([N+](=O)[O-])c1	none
O=C(/C=C/c1cccc([N+](=O)[O-])c1)n1cnc2ccccc21	Jurkat NFkB inh 71, HSF-1 act 231 | Jurkat NFkB conf inactive
CC(C)Cc1nnc(NC(=O)c2cc(S(=O)(=O)N(C)C)ccc2N2CCCC2)s1	none
CCCCCCCCCCCCCCCC[n+]1ccc(/C=N/O)cc1	Jurkat NFkB inh 79.6 (no result: T cruzi inh, HSF1 inh, HSF-1 act) | Jurkat NFkB conf 54.3
COc1ccccc1C1c2ccc3ccccc3c2Oc2ncn(CCN(C)C)c(=N)c21 (stereo not given)	Jurkat NFkB inh 78 | Jurkat NFkB conf inactive
COC(=O)c1ccc2c(=O)n(Cc3ccc(C(=O)NCCCN4CCC(C)CC4)cc3)c(=S)[nH]c2c1	none
Nc1ccc(O)c(-c2nc3ccccc3s2)c1	none
CC(O)C(C(=O)OCc1ccc([N+](=O)[O-])cc1)N1C(=O)c2ccccc2C1=O (stereo not given)	none (no result: T cruzi inh, 697 NFkB inh, HSF1 inh, Jurkat NFkB inh, HSF-1 act)
CCOc1ccc(N(C)S(=O)(=O)c2ccc(-c3cc(C)no3)s2)cc1	Jurkat NFkB inh 57.7 | Jurkat NFkB conf 51.8
O=C(NC1CCN(c2ncccn2)CC1)c1ccccc1Cl	none
COC(=O)c1[nH]c2ccc(Br)cc2c1NC(=O)CN1CCN(C2CCCCC2)CC1	Jurkat NFkB inh 68.3 | Jurkat NFkB conf 45.6
Cc1cc(C)cc(NC(=S)Nc2cccc3ccccc23)c1	none
COc1ccc(/C=C/C(=O)Nc2ccc(S(=O)(=O)Nc3onc(C)c3C)cc2)cc1OC	none
O=C(Nc1ccccn1)c1cc2cc([N+](=O)[O-])ccc2s1	none | Jurkat NFkB conf inactive
O=C(NCCCN1CCCC1=O)c1ccc(NS(=O)(=O)c2cccc([N+](=O)[O-])c2)cc1	none (no result: GPR7 antagonist)
Cc1cc(Cl)ccc1NC(=O)c1ccc2c(c1)OCO2	none
CC(=O)c1ccccc1NC(=O)COC(=O)CCC1CCCC1	none (no result: T cruzi inh, GPR7 antagonist, HSF1 inh, HSF-1 act)
COc1ccc(CCC(=O)NCCS(=O)(=O)N2CCN(c3ccc(F)cc3)CC2)cc1	none (no result: GPR7 antagonist)
COc1cc2ccccc2cc1C(=O)Nc1ccc2oc(=O)ccc2c1	none
Cc1ccc(S(=O)(=O)N2CCCCC2CCNC(=O)C(=O)NCCc2ccco2)cc1 (stereo not given)	Jurkat NFkB inh 60 (no result: GPR7 antagonist) | Jurkat NFkB conf inactive
O=C(N/N=C/c1c(Cl)cccc1Cl)c1ccc(-n2cnnn2)cc1	none (no result: T cruzi inh, GPR7 antagonist, HSF1 inh, HSF-1 act)
Cn1cc(C(=O)NCc2cccs2)c(=O)c2cc(S(=O)(=O)N3CCCC3)ccc21	none (no result: 697 NFkB inh, Jurkat NFkB inh)
CCOC(=O)c1[nH]c(C)c(C(=O)Nc2ccc(C)c(C)c2)c1C	none
Cc1cc(C)cc(NS(=O)(=O)c2ccc(-c3cnc(C4CC4)o3)cc2)c1	Jurkat NFkB inh 55.9 | Jurkat NFkB conf 55.2
Brc1ccc(-c2c[n+]3c(n2-c2ccccc2)SCC3)cc1	none
Cc1ccc(C(=O)OCC(=O)c2c(N)n(C)c(=O)n(C)c2=O)cc1S(=O)(=O)N1CCOCC1	none (no result: T cruzi inh, GPR7 antagonist, HSF1 inh, HSF-1 act)
Cc1cccc(NC(=O)C[n+]2ccccc2)c1	none
Cc1ccccc1-c1oc(C)c(C)[n+]1[O-]	none
COc1cccc(N2CCN(C(=O)c3[nH]c(C)c(C(C)=O)c3C)CC2)c1	Jurkat NFkB inh 55 | Jurkat NFkB conf inactive
Cc1cccn2c(=O)c3cc(C(=O)NC4CCCC4)n(C)c3nc12	Jurkat NFkB inh 51 | Jurkat NFkB conf inactive
O=C(Nc1ccc(N2CCOCC2)cc1N1CCOCC1)c1ccccc1	none (no result: T cruzi inh, GPR7 antagonist, HSF1 inh, HSF-1 act)
COc1ccc(OC)c(S(=O)(=O)N/N=C(/C)c2ccc3c(c2)OCO3)c1	none
O=C(NC1CCCC1)c1cc(S(=O)(=O)N2CCCC2)ccc1Cl	none
Cc1cccc(OCc2nnc(SCC(=O)Nc3cccc(C(=O)N4CCOCC4)c3)o2)c1C	none
COc1ccc(NC(=O)c2cc(S(=O)(=O)N3CCCC3)oc2C)cc1	none
COc1ccc(C[C@H](N)C(=O)N[C@H]2[C@@H](O)[C@H](n3cnc4c(N(C)C)ncnc43)O[C@@H]2CO)cc1	Jurkat NFkB inh 100 (no result: T cruzi inh, GPR7 antagonist, HSF1 inh, HSF-1 act) | Jurkat NFkB conf 88
CCOC(=O)N1CCN(S(=O)(=O)c2cccs2)CC1	none
COC(C[C@@H]1O[C@H]1C(=O)[C@@H](C)OCc1ccccc1)OC	none (no result: GPR7 antagonist)
O=C(Nc1ccc2c(c1)OCCO2)c1cccc(Br)c1	HSF-1 act 57.0 | Jurkat NFkB conf inactive
O=S(=O)(c1ccc(OCC(O)CN2CCN(c3ccccc3O)CC2)cc1)N1CCOCC1 (stereo not given)	none
CCCC(=O)NC(c1ccc(N(C)C)cc1)c1ccc2cccnc2c1O (stereo not given)	T cruzi inh 58.7, Jurkat NFkB inh 54.8, HSF-1 act inconclusive | Jurkat NFkB conf 74.3
COc1ccc(Cl)cc1NC(=O)CSc1nnc(CNC(=O)c2cccs2)o1	none
COc1ccc(CCNc2nnc(Sc3nnnn3-c3ccccc3)s2)cc1OC	Jurkat NFkB inh 77.2 | Jurkat NFkB conf 55.1
CCCCCCCCCCCCCCCC[n+]1ccc(C(N)=O)cc1	Jurkat NFkB inh 55.7 (no result: T cruzi inh, HSF1 inh, HSF-1 act) | Jurkat NFkB conf inactive
COc1ccc(CNC(=O)C2CCCN2C(=O)NCc2ccccc2)cc1 (stereo not given)	none
O=C(/C=C\Nc1cccc(F)c1)c1cccs1	none | Jurkat NFkB conf inactive
Cc1ccccc1N1CCN(C2CCCN(C(=O)c3csc(C(C)C)n3)C2)CC1 (stereo not given)	none
CC(=O)Nc1ccc(NS(=O)(=O)c2ccc(-c3cnc(C4CC4)o3)cc2)cc1	none
O=C(Nc1ccc(Cl)cc1Cl)c1ccc2c(c1)OCCO2	none (no result: T cruzi inh, GPR7 antagonist, HSF1 inh, HSF-1 act) | Jurkat NFkB conf inactive
CCCC[C@@H](CN[C@H](C)CNC)NCC1CCC(C(C)(C)C)CC1 (stereo not given in full)	Jurkat NFkB inh 53 | Jurkat NFkB conf inactive
O=C(CN1CCOCC1)Nc1ncc(Cc2ccccc2Cl)s1	none
COc1cc(CC(CC(=O)O)CC(C)OCc2ccccc2)cc(OC)c1 (stereo not given)	none
O=C(Nc1cc(Sc2ccccn2)cc([N+](=O)[O-])c1)c1cccc(F)c1	none
